Assay results: publication PMC4324418 (ACS Chemical Neuroscience, 2014)

Experiments:
M4 KO mice = test: Amphetamine-induced hyperlocomotion in M4 KO mice; type: in vivo, mouse
[1] = Amphetamine-induced hyperlocomotion in M4 KO mice; type: in vivo, mouse; details: mouse, brain, ip, 10 mg/kg, 10 mg/kg IP
rat M2 receptor = test: Calcium mobilization, selectivity; type: cell-based
Procedure, shortened: (§1)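 Cells were seeded at 15000/well in DMEM with 10% dialyzed FBS, 20 mM HEPES and 1 mM pyruvate, then cultured overnight at 37 °C/5% CO2. M2 and M4 lines were cotransfected with Gqi5. Cells were loaded with 1 μM Fluo-4AM (HBSS, 20 mM HEPES, 2.5 mM probenecid, pH 7.4) for 50 min at 37 °C. ACh was added 140 s after test compound. Calcium signal was expressed as % of the 10 μM ACh maximum.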

rats = test: Amphetamine-induced hyperlocomotion in rats; type: in vivo; details: rat, amphetamine 0.75 mg/kg SC
[2] = Amphetamine-induced hyperlocomotion in rats; type: in vivo; details: Sprague-Dawley, rat, brain, po
human M4 = biological target: T1, human M4 (Homo sapiens, UniProt P08173); type: cell-based; details: maximum response as % of the Emax of ACh
T1 sequence (P08173 1-479): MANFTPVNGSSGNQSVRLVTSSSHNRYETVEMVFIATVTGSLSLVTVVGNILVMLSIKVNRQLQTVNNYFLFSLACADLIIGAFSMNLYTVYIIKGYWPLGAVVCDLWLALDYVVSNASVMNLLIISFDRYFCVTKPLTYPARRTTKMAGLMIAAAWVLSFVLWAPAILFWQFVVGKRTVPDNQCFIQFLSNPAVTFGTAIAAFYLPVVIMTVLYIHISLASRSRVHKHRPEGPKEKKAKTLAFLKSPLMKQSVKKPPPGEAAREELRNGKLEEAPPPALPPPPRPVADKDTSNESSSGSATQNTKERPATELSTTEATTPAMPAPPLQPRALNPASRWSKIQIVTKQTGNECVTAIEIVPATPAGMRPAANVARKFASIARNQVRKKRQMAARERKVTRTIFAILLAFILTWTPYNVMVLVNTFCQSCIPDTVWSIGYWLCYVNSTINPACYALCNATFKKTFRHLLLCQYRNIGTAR

human M2 receptor = test: Calcium mobilization, selectivity; type: cell-based
Procedure, shortened: as §1

human M3 receptor = test: Calcium mobilization, selectivity; type: cell-based
Procedure, shortened: as §1

[3] = Mouse brain homogenate binding; type: in vitro ADME
wild-type mice [4] = test: Contextual fear conditioning, one-shock paradigm; type: in vivo, mouse; details: 3–30 mg/kg, measured 24 h later
Procedure, shortened: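 One-shock contextual conditioning used a 3 min session: 2 min habituation, one 0.4 mA shock, then 59 s before removal. Dosing was vehicle (10% Tween 80 in sterile water) or test compound at 3, 10 or 30 mg/kg IP. Mice were returned to the same chamber 24 h later, and percent time freezing was scored over 3 min.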

in vivo = details: male, Sprague-Dawley, rat, po, 3 mg/kg, Tmax,p
[5] = Mouse plasma protein binding; type: in vitro ADME
rat M4 receptor = biological target: T2, rat M4 receptor (Rattus norvegicus, UniProt P08485); test: Progressive fold-shift of ACh concentration-response curve; type: cell-based; details: operational model of allosterism
T2 sequence (P08485 1-478): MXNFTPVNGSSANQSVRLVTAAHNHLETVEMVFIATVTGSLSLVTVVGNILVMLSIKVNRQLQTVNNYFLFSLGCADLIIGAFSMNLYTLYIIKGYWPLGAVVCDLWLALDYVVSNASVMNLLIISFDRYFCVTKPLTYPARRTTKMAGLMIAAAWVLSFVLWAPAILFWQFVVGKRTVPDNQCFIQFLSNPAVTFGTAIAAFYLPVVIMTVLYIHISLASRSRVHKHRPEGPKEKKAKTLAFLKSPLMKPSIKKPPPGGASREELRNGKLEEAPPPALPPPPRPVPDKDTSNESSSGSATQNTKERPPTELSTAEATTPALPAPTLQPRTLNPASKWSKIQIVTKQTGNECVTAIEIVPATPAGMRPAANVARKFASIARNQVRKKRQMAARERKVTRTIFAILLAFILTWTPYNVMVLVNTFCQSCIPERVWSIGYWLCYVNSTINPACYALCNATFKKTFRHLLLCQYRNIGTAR

wild-type mice [6] = test: MK-801-induced locomotor and nonlocomotor open field behaviors; type: in vivo, mouse
Procedure, shortened: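 After 90 min open-field habituation, mice received vehicle (10% Tween 80 IP) or test compound (3–30 mg/kg IP). Saline or MK-801 (0.3 mg/kg IP) followed 30 min later. Over the next 120 min, ambulatory episodes, vertical counts, stereotypic counts and resting time were scored. Groups were 7–13 mice; ANOVA with Bonferroni tests.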

[7] = biological target: T3, guinea pig adenosine transporter (Cavia porcellus, UniProt H0V4R7); test: Cerep panel, displacement of [3H]NTBI binding
T3 sequence (H0V4R7 1-461): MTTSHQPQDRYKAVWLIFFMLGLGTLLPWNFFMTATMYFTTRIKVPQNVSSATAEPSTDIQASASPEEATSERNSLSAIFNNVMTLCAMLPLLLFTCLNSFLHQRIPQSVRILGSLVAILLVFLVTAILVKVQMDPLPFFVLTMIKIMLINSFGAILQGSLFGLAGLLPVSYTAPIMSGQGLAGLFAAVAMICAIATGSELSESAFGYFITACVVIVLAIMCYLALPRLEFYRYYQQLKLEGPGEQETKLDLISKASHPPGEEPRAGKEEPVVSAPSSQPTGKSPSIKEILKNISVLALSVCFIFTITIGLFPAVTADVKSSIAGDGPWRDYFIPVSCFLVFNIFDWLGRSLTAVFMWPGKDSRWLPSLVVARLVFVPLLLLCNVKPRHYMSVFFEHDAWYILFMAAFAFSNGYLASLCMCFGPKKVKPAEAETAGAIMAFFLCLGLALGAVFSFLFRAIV

human M1 receptor = test: Calcium mobilization, selectivity; type: cell-based
Procedure, shortened: as §1

human M5 receptor = test: Calcium mobilization, selectivity; type: cell-based
Procedure, shortened: as §1

## Cc1nnc2sc(C(=O)NCc3ccc(S(=O)(=O)C(F)(F)F)cc3)c(N)c2c1C [VU0467154, 5-amino-3,4-dimethyl-N-(4-((trifluoromethyl)sulfonyl)benzyl)thieno[2,3-c]pyridazine-6-carboxamide]
M4 KO mice
  effect on amphetamine-induced hyperlocomotion: had no effect on the time course of amphetamine-induced hyperlocomotion
M4 KO mice; 10 mg/kg IP, amphetamine […] SC
  mean reversal of AHL: –6.6%
[1]; mean Cbrain, at 2.5 h postadministration
  concentration at 2.5 h: 217 nM
[1]; mean Cbrain,u, 2.5 h, in vitro mouse fubrain 0.014
  concentration at 2.5 h: 3 nM
Rat M2 receptor
  potentiation of ACh response (calcium response): lack of a calcium response
rats; PO 1 mg/kg
  mean reversal of AHL: 21%
rats; PO 3 mg/kg
  mean reversal of AHL: 33%
rats; PO 10 mg/kg
  mean reversal of AHL: 46%
rats; PO 30 mg/kg
  mean reversal of AHL: 53%
rats; PO 56.6 mg/kg
  mean reversal of AHL: 42%
[2]; 3 mg/kg, mean Cbrain, PO 3 mg/kg, at 1.5 h postadministration
  concentration at 1.5 h: 750 nM
[2]; 3 mg/kg, mean Cbrain,u, PO 3 mg/kg, 1.5 h, in vitro rat fubrain 0.067
  concentration at 1.5 h: 50 nM
[2]; 10 mg/kg, mean Cbrain, PO 10 mg/kg, at 1.5 h postadministration
  concentration at 1.5 h: 1100 nM
[2]; 10 mg/kg, mean Cbrain,u, PO 10 mg/kg, 1.5 h, in vitro rat fubrain 0.067
  concentration at 1.5 h: 74 nM
[2]; 30 mg/kg, mean Cbrain,u, PO 30 mg/kg, 1.5 h, in vitro rat fubrain 0.067
  concentration at 1.5 h: 94 nM
[2]; 56.6 mg/kg, mean Cbrain,u, PO 56.6 mg/kg, 1.5 h, in vitro rat fubrain 0.067
  concentration at 1.5 h: 94 nM
Human M4
  %AChmax: 55%
Human M2 receptor
  potentiation of ACh response (calcium response): lack of a calcium response
Human M3 receptor
  potentiation of ACh response (calcium response): lack of a calcium response
[3]
  fraction unbound: 0.014
wild-type mice [4]
  acquisition of contextual fear conditioning behaviors: dose-dependent enhancement
In vivo
  Tmax: ~3 h
[5]
  fraction unbound: 0.022
Rat M4 receptor
  efficacy cooperativity factor (log β): 0.91
  efficacy cooperativity factor β: 8.17
wild-type mice [6]
  reversal of MK-801-induced increases in ambulatory episodes and vertical counts: potently reversed
  reversal of MK-801-mediated increase in stereotypic counts and decreases in resting time: appeared to be less potent
[7]
  Ki: 98 nM
Human M1 receptor
  potentiation of ACh response (calcium response): lack of a calcium response
Human M5 receptor
  potentiation of ACh response (calcium response): lack of a calcium response
